Laboratory results: ChEMBL document CHEMBL1158358, “Synthesis, antimicrobial and cytotoxic activities of some 5-arylidene-4-thioxo-thiazolidine-2-ones” (Eur J Med Chem, 2009)
In brackets after ≈: the same amount, converted by molar mass.

Tests used:
Type in all cases: functional
Escherichia coli = experiment: Antimicrobial activity against Escherichia coli UFPEDA 224 at 300 ug/disk after 24 hrs by disk diffusion method; conditions: UFPEDA 224, 24 h, read-out: IZ
Procedure, shortened: (§1)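 Preliminary screen by disk diffusion. Paper disks (6 mm) holding 300 µg of compound were placed on agar plates inoculated with a standardized microbial suspension. DMSO-only disks served as negative controls. A mean inhibition zone below 7 mm was scored as no sensitivity. Values are means, n = 3.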

HEp-2 [1] = experiment: Cytotoxicity against human Hep2 cells at 5 ug/mL after 72 hrs by MTT assay; conditions: HEp-2, 72 h, read-out: GI
Procedure, shortened: (§2)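 MTT antiproliferative assay. Cells were diluted to 10⁵ cells/mL in 96-well plates and preincubated for 24 h at 37 °C in humid 5% CO₂. Compounds or vincristine (reference) were then added. Formazan was dissolved and OD read at 540 nm, compared with medium-only control cells. Run in triplicate.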

Staphylococcus aureus [2] = experiment: Antimicrobial activity against multidrug-resistant Staphylococcus aureus H.C. 21036 isolate after 20 hrs by twofold serial dilution technique; conditions: H.C. 21036, 20 h
Procedure, shortened: (§3)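 Twofold serial dilution MIC in agar plates against Gram-positive strains and multidrug-resistant clinical isolates. Inoculum applied was 10⁵ CFU/plate. Plates with culture medium plus DMSO served as negative control. MIC was read after incubation at 35 °C for 20 h.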

Staphylococcus aureus [3] = experiment: Antimicrobial activity against Staphylococcus aureus UFPEDA 01 at 300 ug/disk after 24 hrs by disk diffusion method; conditions: UFPEDA 01, 24 h, read-out: IZ; procedure, shortened: as §1
Staphylococcus aureus [4] = experiment: Antimicrobial activity against multidrug-resistant Staphylococcus aureus H.C. 20489 isolate after 20 hrs by twofold serial dilution technique; conditions: H.C. 20489, 20 h; procedure, shortened: as §3
Bacillus subtilis [5] = experiment: Antimicrobial activity against Bacillus subtilis UFPEDA 16 after 20 hrs by twofold serial dilution technique; conditions: UFPEDA 16, 20 h
Procedure, shortened: (§4)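 MIC was determined by twofold serial dilution. Bacteria were tested in plates at 10⁵ CFU/plate and read after 20 h. C. albicans was tested in tubes at 10³ CFU/tube and read after 48 h. All incubations were at 35 °C. Medium plus DMSO served as the negative control.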

Enterococcus faecalis [6] = experiment: Antimicrobial activity against Enterococcus faecalis UFPEDA 138 at 300 ug/disk after 24 hrs by disk diffusion method; conditions: UFPEDA 138, 24 h, read-out: IZ; procedure, shortened: as §1
Staphylococcus aureus [7] = experiment: Antimicrobial activity against multidrug-resistant Staphylococcus aureus H.C. 21141 isolate after 20 hrs by twofold serial dilution technique; conditions: H.C. 21141, 20 h; procedure, shortened: as §3
NCI-H292 [8] = experiment: Cytotoxicity against human NCI-H292 cells at 1.25 ug/mL after 72 hrs by MTT assay; conditions: NCI-H292, 72 h, read-out: GI; procedure, shortened: as §2
[9] = test system: Mycolicibacterium smegmatis; experiment: Antimicrobial activity against Mycobacterium smegmatis UFPEDA 71 at 300 ug/disk after 24 hrs by disk diffusion method; conditions: UFPEDA 71, 24 h, read-out: IZ; procedure, shortened: as §1
Pseudomonas aeruginosa = experiment: Antimicrobial activity against Pseudomonas aeruginosa UFPEDA 39 at 300 ug/disk after 24 hrs by disk diffusion method; conditions: UFPEDA 39, 24 h, read-out: IZ; procedure, shortened: as §1
[10] = test system: Mycolicibacterium smegmatis; experiment: Antimicrobial activity against Mycobacterium smegmatis UFPEDA 71 after 20 hrs by twofold serial dilution technique; conditions: UFPEDA 71, 20 h; procedure, shortened: as §4
Micrococcus luteus [11] = experiment: Antimicrobial activity against Micrococcus luteus UFPEDA 06 at 300 ug/disk after 24 hrs by disk diffusion method; conditions: UFPEDA 06, 24 h, read-out: IZ; procedure, shortened: as §1
Enterococcus faecalis [12] = experiment: Antimicrobial activity against multidrug-resistant Enterococcus faecalis H.C. 24962 isolate after 20 hrs by twofold serial dilution technique; conditions: H.C. 24962, 20 h; procedure, shortened: as §3
Staphylococcus aureus [13] = experiment: Antimicrobial activity against multidrug-resistant Staphylococcus aureus H.C. 20794 isolate after 20 hrs by twofold serial dilution technique; conditions: H.C. 20794, 20 h; procedure, shortened: as §3
Staphylococcus [14] = experiment: Antimicrobial activity against coagulase-negative Staphylococcus H.A.M. 338 isolate after 20 hrs by twofold serial dilution technique; conditions: H.A.M. 338, 20 h; procedure, shortened: as §4
Staphylococcus aureus [15] = experiment: Antimicrobial activity against Staphylococcus aureus UFPEDA 01 after 20 hrs by twofold serial dilution technique; conditions: UFPEDA 01, 20 h; procedure, shortened: as §3
NCI-H292 [16] = experiment: Cytotoxicity against human NCI-H292 cells at 2.5 ug/mL after 72 hrs by MTT assay; conditions: NCI-H292, 72 h, read-out: GI; procedure, shortened: as §2
Serratia marcescens = experiment: Antimicrobial activity against Serratia marcescens UFPEDA 398 at 300 ug/disk after 24 hrs by disk diffusion method; conditions: UFPEDA 398, 24 h, read-out: IZ; procedure, shortened: as §1
Enterococcus faecalis [17] = experiment: Antimicrobial activity against multidrug-resistant Enterococcus faecalis H.C. 24708 isolate after 20 hrs by twofold serial dilution technique; conditions: H.C. 24708, 20 h; procedure, shortened: as §3
HEp-2 [18] = experiment: Cytotoxicity against human Hep2 cells at 1.25 ug/mL after 72 hrs by MTT assay; conditions: HEp-2, 72 h, read-out: GI; procedure, shortened: as §2
HEp-2 [19] = experiment: Cytotoxicity against human Hep2 cells at 10 ug/mL after 72 hrs by MTT assay; conditions: HEp-2, 72 h, read-out: GI; procedure, shortened: as §2
Candida albicans [20] = experiment: Antimicrobial activity against Candida albicans UFPEDA 1007 at 300 ug/disk after 48 hrs by disk diffusion method; conditions: UFPEDA 1007, 48 h, read-out: IZ; procedure, shortened: as §1
Staphylococcus aureus [21] = experiment: Antimicrobial activity against multidrug-resistant Staphylococcus aureus H.C. 20905 isolate after 20 hrs by twofold serial dilution technique; conditions: H.C. 20905, 20 h; procedure, shortened: as §3
Staphylococcus aureus [22] = experiment: Antimicrobial activity against multidrug-resistant Staphylococcus aureus H.C. 20981 isolate after 20 hrs by twofold serial dilution technique; conditions: H.C. 20981, 20 h; procedure, shortened: as §3
HEp-2 [23] = experiment: Cytotoxicity against human Hep2 cells at 2.5 ug/mL after 72 hrs by MTT assay; conditions: HEp-2, 72 h, read-out: GI; procedure, shortened: as §2
Candida albicans [24] = experiment: Antimicrobial activity against Candida albicans UFPEDA 1007 after 48 hrs by twofold serial dilution technique; conditions: UFPEDA 1007, 48 h; procedure, shortened: as §4
Bacillus subtilis [25] = experiment: Antimicrobial activity against Bacillus subtilis UFPEDA 16 at 300 ug/disk after 24 hrs by disk diffusion method; conditions: UFPEDA 16, 24 h, read-out: IZ; procedure, shortened: as §1
Enterococcus faecalis [26] = experiment: Antimicrobial activity against multidrug-resistant Enterococcus faecalis H.C. 21944 isolate after 20 hrs by twofold serial dilution technique; conditions: H.C. 21944, 20 h; procedure, shortened: as §3
Enterococcus faecalis [27] = experiment: Antimicrobial activity against Enterococcus faecalis UFPEDA 138 after 20 hrs by twofold serial dilution technique; conditions: UFPEDA 138, 20 h; procedure, shortened: as §4
Enterococcus faecalis [28] = experiment: Antimicrobial activity against multidrug-resistant Enterococcus faecalis H.C. 21752 isolate after 20 hrs by twofold serial dilution technique; conditions: H.C. 21752, 20 h; procedure, shortened: as §3
Staphylococcus [29] = experiment: Antimicrobial activity against coagulase-negative Staphylococcus H.A.M. 278 isolate after 20 hrs by twofold serial dilution technique; conditions: H.A.M. 278, 20 h; procedure, shortened: as §4
NCI-H292 [30] = experiment: Cytotoxicity against human NCI-H292 cells at 10 ug/mL after 72 hrs by MTT assay; conditions: NCI-H292, 72 h, read-out: GI; procedure, shortened: as §2
NCI-H292 [31] = experiment: Cytotoxicity against human NCI-H292 cells at 5 ug/mL after 72 hrs by MTT assay; conditions: NCI-H292, 72 h, read-out: GI; procedure, shortened: as §2
Micrococcus luteus [32] = experiment: Antimicrobial activity against Micrococcus luteus UFPEDA 06 after 20 hrs by twofold serial dilution technique; conditions: UFPEDA 06, 20 h; procedure, shortened: as §4

SMILES	zone of inhibition at 300 µg/disc (Escherichia coli) [mm]	inhibition of growth at 5 µg/mL (HEp-2 [1]) [%]	MIC (Staphylococcus aureus [2]) [µg/mL]	zone of inhibition at 300 µg/disc (Staphylococcus aureus [3]) [mm]	MIC (Staphylococcus aureus [4]) [µg/mL]	MIC (Bacillus subtilis [5]) [µg/mL]	zone of inhibition at 300 µg/disc (Enterococcus faecalis [6]) [mm]	MIC (Staphylococcus aureus [7]) [µg/mL]	inhibition of growth at 1.25 µg/mL (NCI-H292 [8]) [%]	zone of inhibition at 300 µg/disc [9] [mm]	zone of inhibition at 300 µg/disc (Pseudomonas aeruginosa) [mm]	MIC [10] [µg/mL]	zone of inhibition at 300 µg/disc (Micrococcus luteus [11]) [mm]	MIC (Enterococcus faecalis [12]) [µg/mL]	MIC (Staphylococcus aureus [13]) [µg/mL]	MIC (Staphylococcus [14]) [µg/mL]	MIC (Staphylococcus aureus [15]) [µg/mL]	inhibition of growth at 2.5 µg/mL (NCI-H292 [16]) [%]	zone of inhibition at 300 µg/disc (Serratia marcescens) [mm]	MIC (Enterococcus faecalis [17]) [µg/mL]	other results
O=C1NC(=S)/C(=C/c2ccccc2Br)S1	< 7	16.2	4 (≈ 13.3 µM)	25	4 (≈ 13.3 µM)	8 (≈ 26.6 µM)	19	16 (≈ 53.3 µM)	13.3	21	< 7	32 (≈ 107 µM)	18	16 (≈ 53.3 µM)	4 (≈ 13.3 µM)	16 (≈ 53.3 µM)	4 (≈ 13.3 µM)	16.2	< 7	16 (≈ 53.3 µM)	inhibition of growth at 1.25 µg/mL (HEp-2 [18]): 3.14%; inhibition of growth at 10 µg/mL (HEp-2 [19]): 21.2%; zone of inhibition at 300 µg/disc (Candida albicans [20]): 13 mm; MIC (Staphylococcus aureus [21]): 4 µg/mL (≈ 13.3 µM); MIC (Staphylococcus aureus [22]): 4 µg/mL (≈ 13.3 µM); inhibition of growth at 2.5 µg/mL (HEp-2 [23]): 10.3%; MIC (Candida albicans [24]): 32 µg/mL (≈ 107 µM); zone of inhibition at 300 µg/disc (Bacillus subtilis [25]): 19 mm; MIC (Enterococcus faecalis [26]): 16 µg/mL (≈ 53.3 µM); MIC (Enterococcus faecalis [27]): 32 µg/mL (≈ 107 µM); MIC (Enterococcus faecalis [28]): 8 µg/mL (≈ 26.6 µM); MIC (Staphylococcus [29]): 2 µg/mL (≈ 6.66 µM); inhibition of growth at 10 µg/mL (NCI-H292 [30]): 36.9%; inhibition of growth at 5 µg/mL (NCI-H292 [31]): 22.9%; MIC (Micrococcus luteus [32]): 16 µg/mL (≈ 53.3 µM)
O=C1NC(=S)/C(=C/c2cccc(Br)c2)S1	< 7	-1.04	16 (≈ 53.3 µM)	28	8 (≈ 26.6 µM)	8 (≈ 26.6 µM)	25	32 (≈ 107 µM)	4.67	25	< 7	16 (≈ 53.3 µM)	29	16 (≈ 53.3 µM)	8 (≈ 26.6 µM)	64 (≈ 213 µM)	4 (≈ 13.3 µM)	11.1	< 7	8 (≈ 26.6 µM)	inhibition of growth at 1.25 µg/mL (HEp-2 [18]): -5.3%; inhibition of growth at 10 µg/mL (HEp-2 [19]): 23.6%; zone of inhibition at 300 µg/disc (Candida albicans [20]): 14 mm; MIC (Staphylococcus aureus [21]): 16 µg/mL (≈ 53.3 µM); MIC (Staphylococcus aureus [22]): 16 µg/mL (≈ 53.3 µM); inhibition of growth at 2.5 µg/mL (HEp-2 [23]): -1.82%; MIC (Candida albicans [24]): 64 µg/mL (≈ 213 µM); zone of inhibition at 300 µg/disc (Bacillus subtilis [25]): 26 mm; MIC (Enterococcus faecalis [26]): 16 µg/mL (≈ 53.3 µM); MIC (Enterococcus faecalis [27]): 16 µg/mL (≈ 53.3 µM); MIC (Enterococcus faecalis [28]): 8 µg/mL (≈ 26.6 µM); MIC (Staphylococcus [29]): 64 µg/mL (≈ 213 µM); inhibition of growth at 10 µg/mL (NCI-H292 [30]): 42.4%; inhibition of growth at 5 µg/mL (NCI-H292 [31]): 22%; MIC (Micrococcus luteus [32]): 8 µg/mL (≈ 26.6 µM)
